# Experimental data gathered from unrelated publications.
# Compare with care: the assays were run in different laboratories.
# Target: Tyrosine-protein kinase SYK (SYK, Homo sapiens, UniProt P43405)
Structure (SMILES),test,conditions,quantity,result
C#Cc1n[nH]c2c(-c3cn([C@@H](C)c4ccccn4)c(=O)[nH]c3=O)cc(F)cc12,"enzyme activity, inhibitor",0.1 µM,inhibition,3.3%
O=c1[nH]c2ccccc2n1C1CCN(Cc2ccc(-c3[nH]c4cc5ncnc5cc4nc3-c3ccccc3)cc2)CC1,cell-free assay,0.5 µM,remaining signal,97.9%
COc1ncccc1-c1cnn2ccc(N3CCN(C(=O)OC(C)C)CC3)nc12,"binding, competition with immobilised ligand",1 µM,remaining binding,100%
N#CC1(c2ccccn2)CCN(Cc2cc(C(=O)O)c(=O)n3ccccc23)CC1,"cell-free assay, competition with immobilised ligand",1 µM,remaining binding,92%
Cc1nn(C)cc1-c1nc2c(N3CCN(Cc4ccc(Cl)cc4)CC3)c(Cl)cnc2[nH]1,"binding, competition with immobilised ligand",1 µM,remaining binding,100%
Cn1cc(-c2cccc(N3CCc4c(sc5c4CC(C)(C)C5)C3=O)c2CO)cc(Nc2ccncn2)c1=O,"enzyme activity, inhibitor",1 µM,inhibition,0%
Nc1ncc(-c2nc(N3CCOCC3)nc(N3CCOCC3)n2)c(C(F)F)n1,"binding, competition with immobilised ligand",10 µM,remaining binding,61%
Cn1cncc1[C@@](O)(COc1ccc(C#N)cc1-c1ccc(OC(F)(F)F)cc1)c1ccc(C#N)cc1,"cell-free assay, competition with immobilised ligand",1 µM,remaining binding,100%
Cn1cc(-c2cc(F)cc(N3CCn4c(cc5c4CCCC5)C3=O)c2CO)cc(Nc2ccc(N3CCN(C4COC4)CC3)cn2)c1=O,"enzyme activity, inhibitor",0.1 µM,inhibition,12%
